This is a sample that favours compounds with a hit; in the whole collection about 9.8% have one here.
Rad51 HR inh = human RAD51 strand exchange inhibitors, primary screen, biochemical, fluorescence; DNA repair protein RAD51 homolog 1 (Homo sapiens), Q06609; hRad51 DNA strand exchange, fluorescence dequenching; inhibition, % at 10 µM; 200,000 compounds, 0.085% hits;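 active means inhibition above 40% at the single screening dose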;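 further: 0% = DMSO control wells and 100% = blanks with heterologous ssDNA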
Target sequence (Q06609 whole entry, looked up): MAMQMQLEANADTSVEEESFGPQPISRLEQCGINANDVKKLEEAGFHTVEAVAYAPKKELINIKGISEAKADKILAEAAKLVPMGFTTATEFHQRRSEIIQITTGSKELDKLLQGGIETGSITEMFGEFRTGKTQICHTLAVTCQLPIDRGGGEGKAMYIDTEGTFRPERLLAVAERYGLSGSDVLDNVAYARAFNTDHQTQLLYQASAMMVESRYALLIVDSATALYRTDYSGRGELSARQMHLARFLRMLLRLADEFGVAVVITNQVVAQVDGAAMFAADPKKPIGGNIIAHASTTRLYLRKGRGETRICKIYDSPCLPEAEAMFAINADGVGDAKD
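material = hRad51 filaments on single-stranded DNA | timing = filaments 15 min 37 °C, then compound 30 min | signal = FRET fluorescence dequenching, excitation 485 nm, emission 520 nm | benchmarks = control wells and blank wells on each plate | evaluation = percent inhibition relative to plate controls and blanks | compound = 10 µM final, single point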
Calpain2 inh = inhibitors of pig calpain II, primary screen, biochemical, fluorogenic peptide substrate, 1536-well; purified calpain II, 30 min; inhibition, % at 16 µM; 220,000 compounds, 0.37% hits; AID 1236, 2008;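 active means inhibition above about 50%, limit read from the data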
L major viab = Leishmania major promastigote growth inhibition, primary screen | 200,000 compounds, 9% hits | Leishmania major promastigotes, resazurin fluorescence viability | inhibition, % at 10 µM; in the data active means inhibition above about 50%;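 further: promastigotes grown with compound for 44 hours at 28 °C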
WT yeast gro inh = growth inhibition of WT strain, primary screen, mitochondrial fusion inhibitor project, WT and mutant strains, chemical genetic; mitochondrial fusion phenotypic screen; inhibition, % at 10 µM; 190,000 compounds, 2.1% hits; AID 1362, 2008; in the data active means inhibition above about 58%; tested in S. cerevisiae
PMI act = activators of human PMI, primary screen, biochemical, fluorescence intensity, near-Km mannose 6-phosphate; purified human PMI, coupled resazurin fluorescence, 20 min; active compounds read high; 1 = vehicle control, 0 substrate-free wells; activation factor at 20 µM; 190,000 compounds, 0.005% hits; AID 1214, 2008;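 active means activation factor of 2 or more at 20 µM, relative to plate controls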
PMI act satM6P = human PMI activators, high substrate, primary screen, biochemical, fluorescence intensity, near-saturating mannose 6-phosphate. coupled PMI enzyme assay, resazurin fluorescence, 20 min; active compounds read high; 1 = untreated enzyme, 0 = substrate-free blank. activation factor at 20 µM. 190,000 compounds, 0.34% hits. AID 1216, 2008;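 active means activation factor of 2 or more at 20 µM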
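Material: human phosphomannose isomerase with PGI, G6PDH, diaphorase coupling enzymes; amount: PMI at 15 ng/mL final; also added: Mannose-6-phosphate 1.0 mM (near-saturating) plus 0.22 mM NADP+; incubation: enzyme reaction with compound 20 min at room temperature; signal: resorufin fluorescence (Ex 544/Em 590 nm) from resazurin via diaphorase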
Numbers without * were called inactive; / = no result given.

SMILES	Rad51 HR inh	Calpain2 inh	L major viab	WT yeast gro inh	PMI act	PMI act satM6P
COc1ccc(Br)cc1/C(C)=N/NC1=NCCN1	16	-24	52*	9	0.9	1
CCOC(=O)C1CN(S(=O)(=O)c2ccc(C)cc2)C1	0	53*	0	-6	0.9	0.9
COc1ccc(NS(=O)(=O)c2cc(NC(=O)c3cnc(C)cn3)ccc2N2CCCC2)cc1	8	18	95*	16	1	0.9
CCCc1ccc(NS(=O)(=O)c2c(C)oc(C)c2C(=O)OC)cc1	-20	-2	/	/	/	/
COc1ccc(CN2CCN(Cc3ccc(C)cc3)C(CCO)C2)cc1OC (stereo not drawn)	/	-18	5	0	1	1.1
O=C(Nc1cccc(-c2nc3ccccc3[nH]2)c1)c1cccc(NC(=O)c2ccco2)c1	2	-236	82*	-51	0.8	0.8
O=C(Nc1ccc(S(=O)(=O)N2CCCCC2)cc1)c1ccncc1	0	30	7	-20	1	0.9
CCn1cc(C(=O)N2CCc3ccccc32)c(=O)c2cc(S(=O)(=O)N(C)C3CCCCC3)ccc21	/	-36	5	83*	0.8	1
COc1cccc(OCC(O)CN2CC(C)CC(C)C2)c1 (stereo not drawn)	-6	-4	88*	-5	1	1
NS(=O)(=O)c1ccc(NC(=O)COC(=O)/C(=C/c2cccs2)c2cccs2)cc1	7	-30	-5	3	0.9	0.9
Oc1ccccc1CN1CCCN(Cc2ccccc2O)C1	-9	27	31	7	0.9	1
COC(=O)C1=C(C)NC(=O)NC1c1ccc(OC(=O)c2ccco2)cc1 (stereo not drawn)	/	15	-1	-4	1	0.9
CC(C(=O)N1CCc2ccccc21)n1cccc1 (stereo not drawn)	-4	-1	3	-2	0.9	0.9
O=C(NCCCc1nc2ccccc2[nH]1)c1ccc(F)cc1	2	-8	-2	1	1.1	1.1
CC(C)C(c1nnnn1C(C)(C)C)N1CCC(Cc2ccccc2)CC1 (stereo not drawn)	/	16	12	73*	1.1	1
O=C1CC(c2ccccc2)CC2=C1C(c1ccccn1)Nc1ccccc1N2 (stereo not drawn)	-3	11	20	0	1	1
CCC(=O)NC(c1ccc(C)cc1)c1cc([N+](=O)[O-])c2cccnc2c1O (stereo not drawn)	9	11	-8	0	0.9	0.5
COc1cccc(C(CC(=O)Nc2cccc3ccccc23)NC(=O)c2ccccc2)c1 (stereo not drawn)	1	40	-2	-9	0.9	0.9
CC1CCN(CCCCOc2ccc(C(=O)c3ccccc3)cc2)CC1	-5	11	99*	2	1	1.1
CCOc1ccc(OCCCCNC(C)(C)C)cc1	/	-4	98*	4	0.8	0.4
COc1ccccc1C(=O)N=Nc1c(O)[nH]c2ccc([N+](=O)[O-])cc12	5	-25	25	-1	1.1	0.8
COc1cc(SSc2cc(OC)cc([N+](=O)[O-])c2N)c(N)c([N+](=O)[O-])c1	15	-2	/	/	/	/
O=C(CN1CCN(C/C=C/c2ccccc2)CC1)Nc1ccccc1C(=O)NC1CC1	/	-11	/	/	/	/
CNC(=O)COc1cccc(C(=O)NCc2ccccc2)c1	7	10	-4	14	0.8	1
Cc1ccc(C(=O)C(OC(=O)CN2C(=O)c3ccccc3C2=O)c2ccccc2)cc1C (stereo not drawn)	2	-15	-2	2	0.9	0.9
SMILES	Rad51 HR inh	Calpain2 inh	L major viab	WT yeast gro inh	PMI act	PMI act satM6P
O=C(NC12CC3CC(CC(C3)C1)C2)N1CCN(C2CCCCC2)CC1	-7	-20	85*	-4	1.1	1
Cc1ccc([N+](=O)[O-])c(OCCN2CCC(Cc3ccccc3)CC2)c1	2	-1	94*	-9	0.9	0.9
CC(C)Cn1c(C(C)C)nc([N+](=O)[O-])c1S(=O)(=O)c1ccc(F)cc1	-7	14	96*	0	1	1
c1ccc(OCCOCCN2CCN(C(c3ccccc3)c3ccccc3)CC2)cc1	20	2	21	44	1.1	1
CCOC(=O)N1CCC(NC(=O)c2cccs2)CC1	17	-15	/	/	/	/
Cn1c(NCc2ccccc2O)nc2ccccc21	2	0	6	-20	1	1
O=S(=O)(c1ccccc1)N(CC(O)Cn1c2ccccc2c2ccccc21)c1ccccc1 (stereo not drawn)	-1	7	100*	51	0.9	0.9
COc1ccc(-c2cc3nnc(-c4ccccc4)nc3s2)cc1	/	1	-5	-3	1.6	2.5*
CNc1ccc(Br)cc(C(=O)/C=C/c2cccc(OC)c2)c1=O	2	-62	57*	-11	1.1	1.2
CC(Oc1ccc(Cl)cc1Cl)c1nc(-c2ccc(NC(=O)c3cccnc3)cc2)no1 (stereo not drawn)	21	-3	95*	37	0.8	0.8
O=C(COc1ccc(Cl)cc1Cl)NCCCN1CCOCC1	2	-22	94*	19	1	0.9
Cn1c(-c2ccc(F)cc2)cnc1NCc1ccc(C#N)cc1	2	-11	92*	7	0.9	0.9
O=C(Cc1ccccc1)NCCc1ccc(Cl)cc1Cl	1	4	54*	-13	1.1	1.1
C=CCn1c(C)csc1=Nc1ccccc1C	-1	28	11	31	1.1	1.1
CN(C1CCCCC1)S(=O)(=O)c1ccc(NC(=O)c2ccc(Br)o2)cc1	19	-7	57*	16	0.9	0.9
CCN(CC)S(=O)(=O)c1ccc(N2CCOCC2)c(NC(=O)Cc2ccc(Cl)cc2)c1	2	20	50*	14	1	1
CCOc1cc(/C=N/Nc2cccc(C(=O)O)c2)ccc1OCC(=O)N1CCCCC1	-1	-46	-15	-2	1.7	2.3*
COc1ccc(C=C(c2nc3ccccc3s2)c2nc3ccccc3s2)cc1O	/	-52	99*	48	0.9	0.7
